A selection: hits, their analogues and other compounds. The true share with any hit is near 3.1%.
Myeloid diff 2: induction of myeloid progenitor differentiation, primary screen, cell-based, flow cytometry, MLPCN library. ER-HoxA9 myeloid progenitors, lysozyme-GFP differentiation. calls only at 10 µM. hit rate 1% among 360,000. AID 624256, 2012;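 active means normalized GFP-positive differentiation at or above the plate's own cutoff, the solvent-only control mean plus 3 SD; inconclusive means no clear call, values can overlap the other calls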;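 further: cells exposed to compound for four days before flow analysis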
PP1 inh: PP1-alpha phosphatase inhibitors, primary screen, counter-screen for PP5 inhibitor project, biochemical, fluorescence, OMFP substrate, single point. inhibition, % at 6.7 µM. purified PP1alpha. Serine/threonine-protein phosphatase PP1-alpha catalytic subunit (Homo sapiens), P62136. hit rate 0.9% among 320,000;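 active means inhibition above the mean inhibition of all tested compounds plus 3 SD, computed separately for each screening campaign, cut at about 15% in these data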
Target sequence (P62136 whole entry, looked up): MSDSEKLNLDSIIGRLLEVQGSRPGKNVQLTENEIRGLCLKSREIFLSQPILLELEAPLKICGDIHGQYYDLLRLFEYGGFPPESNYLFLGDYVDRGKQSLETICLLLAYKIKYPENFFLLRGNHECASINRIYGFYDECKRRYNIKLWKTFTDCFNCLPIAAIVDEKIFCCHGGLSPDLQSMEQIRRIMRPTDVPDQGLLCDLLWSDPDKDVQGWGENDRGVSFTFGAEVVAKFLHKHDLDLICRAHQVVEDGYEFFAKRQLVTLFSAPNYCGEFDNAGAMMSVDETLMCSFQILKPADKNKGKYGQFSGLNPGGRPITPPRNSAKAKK
PP5 inh: PP5 phosphatase inhibitors, primary screen, biochemical, fluorescence; Serine/threonine-protein phosphatase 5 (Homo sapiens), P53041; purified PP5c, OMFP substrate fluorescence; inhibition, % at 6.7 µM; hit rate 0.18% among 320,000; AID 1987, 2009;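 active means inhibition above the campaign's mean inhibition across all tested compounds plus 3 SD, cut at about 9.5% in these data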
NadD inh: inhibitors of S. aureus NadD, primary screen, biochemical, colorimetric, uHTS; Nicotinate-nucleotide adenylyltransferase NadD (Staphylococcus aureus N315); purified NadD enzyme, colorimetric absorbance read-out; inhibition, % at 20 µM; hit rate 0.78% among 360,000; AID 602399, 2012; in the data active means inhibition above about 26%
CTSL1 counter: Fasciola hepatica cathepsin L1 inhibitors, primary screen, counter-screen for PFM18AAP inhibitor project, biochemical, QFRET, fluorogenic peptide substrate. recombinant F. hepatica cathepsin L1, Z-Leu-Arg-MCA fluorescence. inhibition, % at 5.96 µM. hit rate 0.49% among 300,000. AID 1906, 2009;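 active means inhibition above the mean of all tested compounds plus 3 SD, set per screening campaign, cut at about 17% in these data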
HCV core dimer: inhibitors of HCV core protein dimerization, primary screen, biochemical, TR-FRET, high-throughput; hit rate 0.33% among 300,000; TR-FRET GST/Flag-core106 dimerization, 1536-well; inhibition, % at 5 µM;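 active means inhibition above the mean of all tested compounds plus 3 SD, set per screening campaign, cut at about 45% in these data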
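Material: Tagged HCV core106 pair (GST and Flag) | Amount: GST-core106 13.5 nM, Flag-core106 17 nM | Medium: KF-containing HEPES buffer, pH 7.45, DTT, CHAPS, BSA | Reagent: Eu donor and XL665 acceptor anti-tag antibodies | Schedule: 4 h at 22.5 °C | Technique: Time-resolved FRET, ex 340 nm, em 617 and 671 nm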
NadD conf: inhibitors of S. aureus NadD, confirmation, biochemical, colorimetric, single concentration; shares compounds with NadD inh; purified S. aureus NadD, colorimetric enzyme assay; inhibition, % at 20 µM; hit rate 13% among 2,000; AID 624309, 2012; in the data active means inhibition mostly above about 42%, no sharp cut-off; inactive means mostly below about 42%
Myeloid diff: inducers of myeloid progenitor differentiation, confirmation, cell-based, GFP/Mac1 flow cytometry, cherry pick 01; shares compounds with Myeloid diff 2; ER-HoxA9 myeloid progenitors, GFP/Mac1 double-positive flow; calls only; hit rate 2% among 2,300; AID 651706, 2012;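 active means share of green or green-and-red cells above 9 and 9% in run 1 or 4 and 3% in run 2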
GFP autofluor: counter-screen for myeloid differentiation promoters: compound fluorescence | fluorescence response, % (concentration not given with the values) | AID 651707 | ER-HoxA9 myeloid progenitors, no estrogen, GFP autofluorescence flow cytometry; vehicle wells 0%, positive control 100% | shares compounds with Myeloid diff 2 | hit rate 7.4% among 2,300;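 active means over 5% cells positive for green fluorescent reporter, or over 2% positive for both it and APC stain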
A number is an active result; – = inactive; ? = inconclusive; · = no result given; + = active, no number.

SMILES | Myeloid diff 2 | PP1 inh | PP5 inh | NadD inh | CTSL1 counter | HCV core dimer | Myeloid diff | GFP autofluor | others
CCOc1ccc(OCCC(=O)N(CC)CC(=O)NCc2ccc(Cl)cc2)cc1 | – | – | – | – | – | – | · | ·
O=[N+]([O-])c1ccc(C[n+]2cccc3c4ccccc4ccc32)cc1 | – | – | – | – | – | – | + | –
Nc1ncnc2c1ncn2[C@@H]1O[C@H](CNCc2ccc(-c3cc(C(F)(F)F)ccc3Cl)o2)[C@@H](O)[C@H]1O | – | · | · | – | · | · | · | ·
COc1cccc(NC(=O)C2(C)CCN2C(=O)Cc2cccc3ccccc23)c1 (stereo not drawn) | – | · | · | – | · | · | · | ·
COc1cccc(NC(=O)N2CCCC2C(=O)NCc2ccc(Cl)cc2)c1 (stereo not drawn) | – | – | – | – | – | – | – | –
Nc1c(CNCc2nnn(Cc3ccccc3)c2N)nnn1Cc1ccccc1 | – | · | · | – | · | · | · | ·
CCCc1ccc2oc(C(=O)N(C)CCn3ccnc3C)c(C)c2c1 | – | – | – | – | – | – | · | ·
CN1CCN(c2ccc(CNC(=O)c3ccc(-c4ccc(F)c(F)c4)c4ccoc34)cc2)CC1 | + | · | · | – | · | · | – | –
CC(C)Cn1c(N)c(C(=O)COC(=O)C2Cc3ccccc3CN2S(C)(=O)=O)c(=O)n(C)c1=O (stereo not drawn) | – | – | – | – | · | · | · | ·
Cc1ccc(-c2nc(C=Nc3ccc(O)cc3)c(O)o2)cc1 | – | · | · | – | · | · | – | –
CCN1/C(=C\C=C2\C(=O)N(C)C(=S)N2C)Sc2ccccc21 | – | – | – | – | – | – | – | –
Oc1oc(-c2ccco2)nc1C=Nc1ccccc1 | – | – | – | – | – | – | – | –
COc1cc2c(cc1NC(=O)COC(=O)[C@@H](NC(=O)c1ccccc1)C(C)C)oc1ccccc12 | – | – | – | – | – | – | · | ·
CN1/C(=C\P(=O)(N(C)C)N(C)C)C(C)(C)c2ccccc21 | + | – | – | – | – | – | – | 81.8
O=C(Cc1ccc(Cl)cc1Cl)NCC1(N2CCOCC2)CCCCC1 | – | – | – | – | – | – | – | –
COc1cc2c(cc1OC)C(c1cc3ccccc3oc1=O)=NC(C)(C)C2 | – | – | – | – | – | – | – | –
COc1ccc2[nH]c3nc(SCC(=O)NNC(=O)c4ccc(OC)c(OC)c4)nnc3c2c1 | – | – | – | – | – | – | – | –
O=C(Nc1sccc1C(=O)NCc1ccco1)c1cccnc1 | – | – | – | – | – | – | – | –
Cc1cc(NC(=O)CN2CCC(n3nnc4cc(C(F)(F)F)ccc43)CC2)no1 | + | – | – | – | – | – | – | –
COc1ccc(CNC(=O)CN2CCN(c3ccccc3O)CC2)cc1OC | – | – | – | – | – | – | · | ·
C#CCOCCOCCOCCNc1nc(N2CCN(C(=O)CCCCCCCCCCNC(=O)[C@@H](CCSC)n3cc(CCO)nn3)CC2)nc(N2CCN(C(=O)CCCCCCCCCCNC(=O)[C@@H]([C@H](C)O)n3cc(C)nn3)CC2)n1 | ? | – | – | – | – | – | · | ·
COc1cccc(C(=O)Nc2ccc(NC(C)=O)cn2)c1 | – | – | – | – | 20 | – | – | –
Cc1ccc(NS(=O)(=O)c2ccc(Cl)c(C(=O)Nc3ccccc3-c3nc4ccccc4[nH]3)c2)cc1C | – | – | – | 47 | – | – | – | – | NadD conf=–
CCN(CC)c1ccc(C=C(c2nnnn2-c2ccc(C)cc2)c2nnnn2-c2ccc(C)cc2)cc1 | – | – | – | – | – | – | – | –
COc1ccc(CC(=O)Nc2ccc(S(=O)(=O)N3CCC(C)CC3)cc2)c(OC)c1 | – | – | – | – | · | · | · | ·
SMILES | Myeloid diff 2 | PP1 inh | PP5 inh | NadD inh | CTSL1 counter | HCV core dimer | Myeloid diff | GFP autofluor | others
CC(=O)c1cn(CC(=O)NCc2ccco2)c2ccccc12 | – | – | – | – | – | – | · | ·
COc1ccccc1N(C)S(=O)(=O)c1ccc(C(=O)NCC2CCCCC2)cc1 | – | – | – | – | · | · | · | ·
Cc1cc2cc(CN(CC3CCCO3)C(=S)Nc3ccccc3)c(=O)[nH]c2cc1C (stereo not drawn) | + | – | – | – | – | – | – | –
CC(C)(C)NC(=O)C1c2ccccc2OCC(=O)N1CCc1ccccc1 (stereo not drawn) | – | · | · | – | · | · | · | ·
Cc1cccc(N=C2NC(=O)S/C2=C\c2ccco2)c1 | – | – | – | – | – | – | · | ·
Oc1ccccc1N=Cc1c(O)ccc2oc3c(c12)CCCC3 | – | – | – | – | – | – | – | –
CCc1ccc(C(=O)C[n+]2cccc3cc(OC)ccc32)cc1 | – | · | · | – | · | · | – | –
COc1ccc(CCN(C)C(=O)COc2cccc(-n3cnnn3)c2)cc1OC | – | · | · | – | · | · | · | ·
C=CCNC(=O)CN1CCC(n2nnc3cc(C(F)(F)F)ccc32)CC1 | – | – | – | – | – | – | · | ·
CCOC(=O)c1c(NC(=O)c2ccncc2)sc(C)c1C | – | – | – | – | – | – | · | ·
COc1ccccc1N1CCN(C(c2ccc(N(C)C)cc2)c2nnnn2CCc2ccccc2)CC1 (stereo not drawn) | + | – | – | – | – | – | – | 8.2
O=C(NC(NC(=S)Nc1ccccc1Cl)C(Cl)(Cl)Cl)c1cccc(Cl)c1 (stereo not drawn) | – | – | – | – | – | – | · | ·
CC(C)(C)NCC(O)COc1c(F)cc(Br)cc1F (stereo not drawn) | – | – | – | – | – | – | · | ·
COc1ccc([C@H]2C[C@H](n3cc(COC(=O)c4ccccc4)nn3)[C@@H](O)CN2C(=O)C2CCCCC2)cc1 | – | · | · | – | · | · | – | –
COc1ccc([C@H]2[C@@H]3C=CCC[C@@]3(C)C(=O)N2Cc2ccccc2)cc1Cl | – | – | – | – | – | – | – | –
Cc1c(CCOC(=O)CC23CC4CC(CC(C4)C2)C3)sc[n+]1CC(=O)c1ccc(Br)cc1 | + | – | – | – | – | – | – | –
C[C@H]1CN([C@@H](C)CO)C(=O)c2cc(NC(=O)NC3CCCCC3)ccc2O[C@H]1CN(C)C(=O)Nc1ccc(C(F)(F)F)cc1 | – | · | · | – | · | · | – | –
Cc1ccc(S(=O)(=O)N2[C@@H](c3ccc4c(c3)OCO4)C(C(=O)O)=C[C@H]2CC2CCCC2)cc1 | + | · | · | – | · | · | – | –

Screens as filed in PubChem.
